Measured values from ChEMBL document CHEMBL1135438, “Synthesis and pharmacological characterization of novel analogues of the nicotinic acetylcholine receptor agonist (+/-)-UB-165” (J Med Chem, 2002).

Columns and labels:
[1] = molecular target: Neuronal acetylcholine receptor; alpha4/beta2 (Rattus norvegicus, UniProt P09483+P12390); assay: Binding affinity at rat brain Nicotinic acetylcholine receptor alpha4-beta2
Outline: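 Rat brain P2 membranes (250 μg protein) competed against 10 nM (–)-[3H]nicotine, 30 min room temperature then 1 h at 4 °C; filtration. Nonspecific binding with 1 mM (–)-nicotine.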

[2] = Compound was tested for its potency at Nicotinic acetylcholine receptor alpha3-beta4 relative to that of Nicotinic acetylcholine receptor alpha4-beta2
[3] = molecular target: T1, Neuronal acetylcholine receptor; alpha3/beta4 (Rattus norvegicus, UniProt P04757+P12392); assay: Activation potency at Nicotinic acetylcholine receptor alpha3beta4, expressed as concentration required to achieve a half maximal activation; format: protein-complex assay
T1 sequence (P04757 whole entry): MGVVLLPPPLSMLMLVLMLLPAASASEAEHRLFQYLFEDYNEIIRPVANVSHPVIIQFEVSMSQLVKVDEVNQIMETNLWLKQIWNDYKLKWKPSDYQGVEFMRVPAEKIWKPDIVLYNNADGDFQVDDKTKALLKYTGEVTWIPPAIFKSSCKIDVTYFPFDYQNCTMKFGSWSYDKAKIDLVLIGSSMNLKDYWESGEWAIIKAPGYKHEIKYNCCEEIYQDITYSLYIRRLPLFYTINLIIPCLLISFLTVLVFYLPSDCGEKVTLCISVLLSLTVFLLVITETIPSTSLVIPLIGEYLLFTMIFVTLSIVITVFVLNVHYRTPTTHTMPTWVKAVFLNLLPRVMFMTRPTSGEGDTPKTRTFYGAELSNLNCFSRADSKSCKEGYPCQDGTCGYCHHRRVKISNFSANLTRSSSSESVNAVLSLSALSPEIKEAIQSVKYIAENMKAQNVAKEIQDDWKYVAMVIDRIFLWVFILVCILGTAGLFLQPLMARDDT
T1 sequence (P12392 whole entry): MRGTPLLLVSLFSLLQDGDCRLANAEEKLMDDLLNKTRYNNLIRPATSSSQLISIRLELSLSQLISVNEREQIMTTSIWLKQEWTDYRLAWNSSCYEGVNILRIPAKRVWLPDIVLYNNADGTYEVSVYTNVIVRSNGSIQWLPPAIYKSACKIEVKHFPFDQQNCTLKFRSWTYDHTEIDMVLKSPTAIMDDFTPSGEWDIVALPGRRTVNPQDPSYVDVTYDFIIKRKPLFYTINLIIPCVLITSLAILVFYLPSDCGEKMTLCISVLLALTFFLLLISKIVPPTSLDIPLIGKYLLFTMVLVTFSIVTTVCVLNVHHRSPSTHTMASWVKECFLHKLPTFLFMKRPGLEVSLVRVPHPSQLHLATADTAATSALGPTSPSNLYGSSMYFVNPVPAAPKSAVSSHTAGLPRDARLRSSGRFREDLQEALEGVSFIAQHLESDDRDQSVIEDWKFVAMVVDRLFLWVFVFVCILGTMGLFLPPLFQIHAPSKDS
Outline: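 Rat α3β4 nAChR stably expressed in L cells, induced 7–10 days with 1 μM dexamethasone; cells loaded with 5 μM fluo-3 (1 h, room temperature, dark). Agonist given in high-calcium buffer (75 mM CaCl2, pH 7.4), fluorescence followed 16 s.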

[4] = molecular target: T1, Neuronal acetylcholine receptor; alpha3/beta4; assay: Binding affinity at rat brain Nicotinic acetylcholine receptor alpha3-beta4
[5] = molecular target: Neuronal acetylcholine receptor subunit alpha-7 (Rattus norvegicus, UniProt Q05941); assay: Binding affinity at rat brain Nicotinic acetylcholine receptor alpha7
Neuronal acetylcholine receptor subunit alpha-7, sequence (Q05941 whole entry): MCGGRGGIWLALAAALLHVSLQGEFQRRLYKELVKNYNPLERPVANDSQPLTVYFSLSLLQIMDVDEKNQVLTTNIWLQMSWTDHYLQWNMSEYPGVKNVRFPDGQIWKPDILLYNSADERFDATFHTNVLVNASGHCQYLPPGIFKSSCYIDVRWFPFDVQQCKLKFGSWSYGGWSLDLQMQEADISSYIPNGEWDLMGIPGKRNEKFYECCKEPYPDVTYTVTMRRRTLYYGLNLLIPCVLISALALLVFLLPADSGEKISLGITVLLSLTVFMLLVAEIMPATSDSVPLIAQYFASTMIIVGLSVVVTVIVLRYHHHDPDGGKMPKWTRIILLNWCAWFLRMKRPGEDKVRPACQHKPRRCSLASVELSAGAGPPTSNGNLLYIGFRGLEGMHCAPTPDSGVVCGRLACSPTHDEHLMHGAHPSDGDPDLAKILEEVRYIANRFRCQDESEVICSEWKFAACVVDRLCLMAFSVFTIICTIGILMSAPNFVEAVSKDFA

[6] = molecular target: Neuronal acetylcholine receptor subunit alpha-7 (Rattus norvegicus) (UniProt Q05941); assay: Compound was tested for its potency at Nicotinic acetylcholine receptor alpha-7 relative to that of Nicotinic acetylcholine receptor alpha4-beta2
Neuronal acetylcholine receptor subunit alpha-7 (Rattus norvegicus), sequence (Q05941 whole entry): as above

[7] = Ratio of Ki (binding affinity) relative to activation potency

Neuronal acetylcholine receptor; alpha4/beta2, sequence (P09483 whole entry): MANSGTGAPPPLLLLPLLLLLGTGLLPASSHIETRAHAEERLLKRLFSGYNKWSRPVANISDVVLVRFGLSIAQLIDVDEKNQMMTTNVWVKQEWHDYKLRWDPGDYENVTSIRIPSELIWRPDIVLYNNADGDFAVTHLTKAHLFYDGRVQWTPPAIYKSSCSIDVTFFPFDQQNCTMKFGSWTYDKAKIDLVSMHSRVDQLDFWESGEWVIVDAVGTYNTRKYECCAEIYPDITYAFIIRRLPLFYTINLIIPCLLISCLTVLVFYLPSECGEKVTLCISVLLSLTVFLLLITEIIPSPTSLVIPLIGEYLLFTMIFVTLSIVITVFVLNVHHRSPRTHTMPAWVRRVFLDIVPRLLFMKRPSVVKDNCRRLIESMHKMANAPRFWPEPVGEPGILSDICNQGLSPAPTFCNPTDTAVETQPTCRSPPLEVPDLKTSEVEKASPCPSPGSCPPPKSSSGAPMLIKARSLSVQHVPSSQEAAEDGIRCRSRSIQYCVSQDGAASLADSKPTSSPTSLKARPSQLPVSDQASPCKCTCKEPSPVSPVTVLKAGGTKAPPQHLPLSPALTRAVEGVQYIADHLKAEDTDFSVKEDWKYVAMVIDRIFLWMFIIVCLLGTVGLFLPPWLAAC
Neuronal acetylcholine receptor; alpha4/beta2, sequence (P12390 whole entry): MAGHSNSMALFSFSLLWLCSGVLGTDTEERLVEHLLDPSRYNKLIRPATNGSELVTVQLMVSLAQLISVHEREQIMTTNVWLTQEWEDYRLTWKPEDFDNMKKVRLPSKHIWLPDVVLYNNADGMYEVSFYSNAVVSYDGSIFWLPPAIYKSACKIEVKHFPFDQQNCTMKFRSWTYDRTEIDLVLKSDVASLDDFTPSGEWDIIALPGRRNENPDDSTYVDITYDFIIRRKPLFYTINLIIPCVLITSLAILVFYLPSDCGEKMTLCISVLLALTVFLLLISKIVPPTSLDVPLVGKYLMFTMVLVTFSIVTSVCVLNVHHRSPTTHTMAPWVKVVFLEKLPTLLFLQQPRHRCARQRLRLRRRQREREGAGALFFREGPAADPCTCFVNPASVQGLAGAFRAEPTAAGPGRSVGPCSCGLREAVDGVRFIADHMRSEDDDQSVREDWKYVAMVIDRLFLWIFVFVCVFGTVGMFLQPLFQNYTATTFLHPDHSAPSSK

| Compound | Ki [1] | Affinity ratio [2] | EC50 [3] | Ki [4] | Ki [5] | Affinity ratio [6] | Ratio [7] |
| --- | --- | --- | --- | --- | --- | --- | --- |
| C1=C(c2ccncc2)C2CC[C@H](CC1)N2 | 11000 nM | 2 | > 100000 nM | 22000 nM | > 50000 nM | – | – |
| C1=C(c2cncnc2)C2CC[C@H](CC1)N2 | 2.45 nM | 96 | 3890 nM | 236 nM | 1710 nM | 696 | 16 |
| C1=C(c2cnccn2)C2CC[C@H](CC1)N2 | 58 nM | 49 | > 100000 nM | 2850 nM | 5770 nM | 100 | – |
| Clc1ccc(C2=CCCC3CCC2N3)cn1 (racemic) | – | – | – | – | 2760 nM | – | – |
| C1=C(c2ccccn2)C2CC[C@H](CC1)N2 | – | 6.8 | > 100000 nM | 10500 nM | 47500 nM | 31 | – |
| C1=C(c2cccnn2)C2CC[C@H](CC1)N2 | 2.6 nM | 20 | 4190 nM | 306 nM | 68.4 nM | 118 | 14 |
| C1=C(c2cccnc2)C2CC[C@H](CC1)N2 | 0.43 nM | – | – | – | 89 nM | – | – |
